# Measurements as given in ChEMBL document CHEMBL3576798, “Depsipeptide companeramides from a Panamanian marine cyanobacterium associated with the coibamide producer” (J Nat Prod, 2015).
# The source made the active and inactive calls. The calls are words filed in the database; no cut-off is given here.
# Legend:
# MDA-MB-231 = assay: Cytotoxicity against human MDA-MB-231 cells at 1 uM after 24 hrs by MTT assay; assay type: functional, cell-based
# Procedure, shortened: (§1)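 MTT viability assay; cells seeded at 3000 per well the day before treatment, kept under standard growth conditions. Compounds dissolved in 100% DMSO (stored −20 °C), final DMSO at most 0.1%. Viability relative to vehicle-treated cells set as 100%; coibamide A (30 nM) as control cancer cell toxin.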
# SF-295 = assay: Cytotoxicity against human SF295 cells at 1 uM after 24 hrs by MTT assay; assay type: functional, cell-based; procedure, shortened: as §1
# Plasmodium falciparum [1] = assay: Antiplasmodial activity against chloroquine-resistant Plasmodium falciparum 7G8 in human erythrocyte after 72 hrs by SYBR Green I assay; assay type: functional, organism-based; conditions: 7G8, 72 h
# Procedure, shortened: (§2)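 Asynchronous parasites grown in human erythrocytes at 2% hematocrit in RPMI 1640 with 0.5% Albumax, 45 μg/L hypoxanthine, 50 μg/L gentamicin. Samples (10 mM stock in sterile water) serially diluted in medium, quadruplicate wells at 0.2% parasitemia, 2% hematocrit; 72 h at 37 °C. Lysis buffer with SYBR Green I added, 1 h rt dark, fluorescence ex 497/em 520 nm; IC50 by nonlinear regression of logistic dose–response curves.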
# SK-OV-3 = assay: Cytotoxicity against human SKOV3 cells at 1 uM after 24 hrs by MTT assay; assay type: functional, cell-based; procedure, shortened: as §1
# Plasmodium falciparum [2] = assay: Antiplasmodial activity against chloroquine-sensitive Plasmodium falciparum D6 in human erythrocyte after 72 hrs by SYBR Green I assay; assay type: functional, organism-based; conditions: D6, 72 h; procedure, shortened: as §2
# NCI-H460 = assay: Cytotoxicity against human NCI-H460 cells at 1 uM after 24 hrs by MTT assay; assay type: functional, cell-based; procedure, shortened: as §1
# Plasmodium falciparum [3] = assay: Antiplasmodial activity against chloroquine-resistant Plasmodium falciparum Dd2 in human erythrocyte after 72 hrs by SYBR Green I assay; assay type: functional, organism-based; conditions: Dd2, 72 h; procedure, shortened: as §2
Structure (SMILES),Activity (MDA-MB-231),Activity (SF-295),IC50 (Plasmodium falciparum [1]) [nM],Activity (SK-OV-3),IC50 (Plasmodium falciparum [2]) [nM],Activity (NCI-H460),IC50 (Plasmodium falciparum [3]) [nM]
C#CCCC[C@H]1NC(=O)[C@H](C(C)C)N(C)C(=O)[C@H](C)NC(=O)[C@H](CC(C)C)N(C)C(=O)[C@@H]2CCCN2C(=O)[C@H]([C@H](C)CC)NC(=O)[C@H](C(C)C)N(C)C(=O)[C@H]([C@H](C)CC)NC(=O)[C@@H](C)N(C)C(=O)[C@H](C(C)C)OC(=O)[C@H]1C,inactive,inactive,1100,inactive,570,inactive,1000
C#CCCC[C@H]1NC(=O)[C@H](C(C)C)N(C)C(=O)[C@H](C(C)C)NC(=O)[C@@H](C)N(C)C(=O)[C@@H]2CCCN2C(=O)[C@H]([C@H](C)CC)NC(=O)[C@H](C(C)C)N(C)C(=O)[C@H](C(C)C)NC(=O)[C@H](C)N(C)C(=O)[C@H](C(C)C)OC(=O)[C@H]1C,–,–,700,–,220,–,230
